Assay [1] has as its target T1, AlinCSP4 (Adelphocoris lineolatus, UniProt K9J9S0).
T1 sequence (K9J9S0 20-127): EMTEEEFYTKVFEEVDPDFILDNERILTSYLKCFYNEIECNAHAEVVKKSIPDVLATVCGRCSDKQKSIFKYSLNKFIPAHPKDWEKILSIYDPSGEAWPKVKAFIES
The assay is described as follows: Fluorescence competitive binding assay with 1-NPN as probe, recombinant AlinCSP4. The conditions noted are these: for binding to AlinCSP4 (in words): competitive binding with 1-NPN. A digest of the protocol:
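Refolded, His-tag-cleaved recombinant protein at 2 μM and 1-NPN at 2 μM in Tris-HCl pH 7.4 were titrated with 1 mM competitor stock to 2–30 μM final, at 25°C. Excitation was 337 nm, with emission read at 390–460 nm. IC50 is the competitor level that halves 1-NPN fluorescence, and Ki = IC50/(1+[1-NPN]/K1-NPN). IC50 <20 μM was taken as good binding; Ki was not calculated when IC50 >30 μM.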

The subject of assay [2] is antennae of female and male adults of A. lineolatus. The conditions noted are these: exceptions at 10% level; cited from earlier work.
Assay [3] has the same test system. The assay is described as follows: Electroantennogram. Details: species or system Adelphocoris lineolatus. Particulars: 0.01%, 0.1%, 1%, 10% v/v, normalized to 10% 3-hexanone. An outline of the steps:
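Antennae were excised from newly emerged lab-reared adults (green beans and 10% honey, 14L:10D, 29±1°C) and mounted between two electrodes with electrode gel. A 10 μL aliquot per dose was delivered in an air stream of 10 ml/sec, and signals were recorded for 5 s from 1 s before the stimulus. Paraffin oil served as control. Six antennae per sex were tested per compound, given as normalized mean ± SE and compared by one-way ANOVA (α=0.05).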

For assay [4], the target named is T1, AlinCSP4. The assay is described as follows: Binding of fluorescent probe 1-NPN to recombinant AlinCSP4. A digest of the protocol: (§1)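 Recombinant mature protein (E. coli BL21(DE3), pET30a(+)) was refolded from inclusion bodies, purified by two rounds of Ni affinity, and had the His-tag removed with enterokinase. 2 μM protein in 50 mM Tris-HCl pH 7.4 was titrated with 1 mM 1-NPN in methanol (stock) to 1–16 μM final, at 25°C. Excitation was 337 nm; emission peak was read at 390–460 nm. Analysis assumed 1:1 stoichiometry with fully active protein, using a Scatchard plot.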

The next assay addresses T2, AlinCSP6 (Adelphocoris lineolatus, UniProt K9J9R7).
T2 sequence (K9J9R7 20-132): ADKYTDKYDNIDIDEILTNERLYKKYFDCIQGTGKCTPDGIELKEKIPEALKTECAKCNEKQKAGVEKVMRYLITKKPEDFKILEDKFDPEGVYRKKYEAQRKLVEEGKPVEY
The assay is described as follows: Binding of fluorescent probe 1-NPN to recombinant AlinCSP6. An outline of the steps:
as §1

Another assay concerns the target T3, AlinCSP5 (Adelphocoris lineolatus, UniProt K9J9X7).
T3 sequence (K9J9X7 22-127): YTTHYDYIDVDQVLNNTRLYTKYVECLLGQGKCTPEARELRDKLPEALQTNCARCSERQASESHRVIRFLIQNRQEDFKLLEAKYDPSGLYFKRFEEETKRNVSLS
In words: Binding of fluorescent probe 1-NPN to recombinant AlinCSP5. A digest of the protocol: as §1

Assay [5] has as its system female adults of A. lineolatus. Particulars: plant volatile emitted by Bt cotton plants; cited from earlier work.
A further assay deals with AlinCSP1. The conditions noted are these: cited from earlier work.

Entries after “also recorded” stand apart in the source; their conditions may differ. Where only a bound is given, the exact number is not on record here.

For the molecule `C=CC(C)(O)CCC=C(C)CCC=C(C)C` (mixture of isomers) [Nerolidol], the IC50 (usually the concentration needed to halve the response being measured) on AlinCSP4 [1] came out at 2 ± 0.17 µM. Further, the “EAG response of terpenoids (in words)” value in assay [2] was “good EAG responses”.

In the case of `Cc1ccc(C=O)cc1C` [3,4-Dimethyl-benzaldehyde], the IC50 on AlinCSP4 [1] came to 10.6 ± 0.75 µM.

For `CC(=O)CCC=C(C)C` [6-Methyl-5-hepten-2-one], the IC50 at AlinCSP4 [1] was 20.2 ± 2.62 µM.

For `CC(=O)c1ccccc1` [Acetophenone], at AlinCSP4 [1], the IC50 turned out to be 27.5 ± 1.73 µM.

In the case of `O=Cc1ccccc1` [Benzaldehyde], on AlinCSP4 [1], the IC50 was 14.3 ± 1.86 µM.

In the case of `CCCCOC(=O)CCC` [Butyl butyrate], the half-inhibitory concentration (IC50) on AlinCSP4 [1] amounted to 21.1 ± 0.51 µM.

Turning to `CCCC(=O)OCC` [Ethyl butyrate], the IC50 at AlinCSP4 [1] stood at 9.81 ± 1.55 µM.

For `CCCCCCC=O` [Heptanal], the IC50 on AlinCSP4 [1] was 11.4 ± 0.47 µM.

Regarding `CCCCCC=O` [Hexanal], the IC50 at AlinCSP4 [1] was found to be 10.5 ± 2.11 µM.

For `CCCCCCOC(=O)CCC` [Hexyl butyrate], the IC50 on AlinCSP4 [1] stood at 9.22 ± 1.77 µM. Further, in assay [3], the “EAG response (in words)” value was “more sensitive EAG responses”.

As for `CCCCCCOC(=O)CCCCC` [Hexyl hexanoate], the IC50 at AlinCSP4 [1] came to 2.36 ± 0.21 µM.

As for `c1ccc2[nH]ccc2c1` [Indole], the IC50 at AlinCSP4 [1] was 23.3 ± 1.6 µM.

Take `CCCCCCO` [Ligand 1-Hexanol, 1-Hexanol]: the IC50 on AlinCSP4 [1] was determined as 12.5 ± 0.88 µM.

With `c1ccc(Nc2cccc3ccccc23)cc1` [Ligand 1-NPN, N-phenyl-1-naphthylamine], the Kd (as a rule, the equilibrium constant for the complex coming apart) on AlinCSP4 [4] worked out at 2.8 ± 0.4 µM; on AlinCSP6 it was 8.3 ± 1.8 µM; on AlinCSP5 it was 4.2 ± 0.5 µM.

Take `CCCCCC(C)=O` [Ligand 2-Heptanone, 2-Heptanone]: the IC50 at AlinCSP4 [1] was found to be 27.3 ± 0.6 µM.

As to `CCCCC(C)O` (stereo not drawn) [Ligand 2-Hexanol, 2-Hexanol], the IC50 at AlinCSP4 [1] was 9.63 ± 0.3 µM.

With `CCCCC(C)=O` [Ligand 2-Hexanone, 2-Hexanone], on AlinCSP4 [1], the IC50 was 25.7 ± 0.53 µM.

With `CCCCCCC(C)=O` [Ligand 2-Octanone, 2-Octanone], the IC50 on AlinCSP4 [1] was 25.2 ± 2.39 µM.

For the molecule `CCCC(=O)CC` [Ligand 3-Hexanone, 3-Hexanone], the IC50 at AlinCSP4 [1] was 24.2 ± 0.84 µM. Further, the “attraction of female adults (in words)” value in assay [5] is “strongly attract”.

Consider `C=C(C)[C@H]1CC=C(C)CC1` [Limonene], for which the “binding to AlinCSP4 (in words)” value on AlinCSP4 [1] is listed as “no binding”. For the same molecule, in assay [2], the “EAG response of terpenoids (in words)” value is recorded as “good EAG responses”.

Turning to `COC(=O)c1ccccc1O` [Methyl salicylate], the IC50 on AlinCSP4 [1] was found to be 12.7 ± 2.01 µM.

For `C=CC(=C)CCC=C(C)C` [Myrcene], the IC50 on AlinCSP4 [1] stood at 20.1 ± 0.81 µM.

Turning to `CCCCCCCCC=O` [Nonanal], the IC50 on AlinCSP4 [1] amounted to 13 ± 1.43 µM.

With `CCCCCCCCCOC(C)=O` [Nonyl acetate], on AlinCSP4 [1], the IC50 turned out to be 5.83 ± 0.44 µM.

On to `CCCCCCCC=O` [Octanal], for which the IC50 at AlinCSP4 [1] is 10.9 ± 0.86 µM.

As for `CCCCCCCCCCC` [Undecane], the IC50 on AlinCSP4 [1] was 7.13 ± 1.29 µM.

Take `CC/C=C\CCO` [cis-3-Hexen-1-ol]: the IC50 on AlinCSP4 [1] worked out at 21.7 ± 0.88 µM.

Turning to `CC/C=C\CCOC(C)=O` [cis-3-hexenyl acetate], on AlinCSP4 [1], the IC50 was over 30 µM and the “binding to AlinCSP4 (in words)” value is recorded as “no binding; also recorded: no or very weak binding”. In addition, the “binding affinity to AlinCSP1 (in words)” value with AlinCSP1 is “very good binding affinity”.

As for `CCC/C=C/C=O` [trans-2-Hexenal], the IC50 on AlinCSP4 [1] was found to be 16.3 ± 0.51 µM.

As to `CCC/C=C/COC(=O)CCC` [trans-2-hexenyl butyrate], the IC50 at AlinCSP4 [1] is 11 ± 2.09 µM. Further, in assay [3], the “EAG response (in words)” value is on record as “more sensitive EAG responses”.

Consider `C=C/C(C)=C/CC=C(C)C` [trans-β-Ocimene, trans -β-Ocimene], for which the “binding to AlinCSP4 (in words)” value on AlinCSP4 [1] is on record as “no binding”.

For `CC1=CC[C@H](C(C)C)C=C1` [α-Phellandrene], at AlinCSP4 [1], the IC50 was over 30 µM and the “binding to AlinCSP4 (in words)” value is listed as “no binding”. Moreover, the “EAG response of terpenoids (in words)” value in assay [2] was “good EAG responses”.

For the molecule `C=C1CC/C=C(\C)CC[C@@H]2[C@@H]1CC2(C)C` [β-Caryophyllene], the IC50 on AlinCSP4 [1] is 2.26 ± 0.26 µM.

For the molecule `CC(=O)/C=C/C1=C(C)CCCC1(C)C` [β-Ionone], on AlinCSP4 [1], the IC50 is 10.1 ± 1.24 µM.

For the molecule `C=C1CCC2CC1C2(C)C` (stereo not drawn) [β-Pinene], at AlinCSP4 [1], the IC50 was over 30 µM and the “binding to AlinCSP4 (in words)” value is “no binding”.

Turning to (+)-α-Pinene, the “binding to AlinCSP4 (in words)” value at AlinCSP4 [1] is listed as “no binding”.

Values taken from article PMC4308698 (Scientific Reports, 2015).
